Screens from PubChem.
UPR XBP1 act – activators of adaptive arm of unfolded protein response (XBP1) | CHO-XBP1 luciferase reporter, IRE1-XBP1 UPR activation, luminescence; percent of tunicamycin response, DMSO as zero | activation, % at 20 µM | 330,000 compounds, 0.33% hits;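 active = versus positive control, 20 µM dose yields 30% or more activation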;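 also: 100% = tunicamycin at 10 µg/mL and 0% = DMSO only wells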
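Assay system: CHO-XBP1 luciferase reporter cells; Schedule: 6 h treatment, 37 °C; Detection: glow luminescence from Steady-Glo reagent; Benchmarks: high control tunicamycin 10 µg/mL final, low control DMSO vehicle only.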
SKKanGAS inh – inhibitors of SKKanGAS S. pyogenes growth in kanamycin (SK-promoter or general growth effect) | BacTiter-Glo, 6 h | 300,000 compounds, 1.3% hits | inhibition, % at 7.5 µM;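 active = mean replicate score, as percent of positive control median, at least 50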;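 also: strain carries kanamycin resistance gene driven by streptokinase promoter and grows in 40 µg/ml kanamycin; loss of luminescence reflects streptokinase promoter inhibition or plain growth inhibition; 0% = median of DMSO wells and 100% = positive control at its reference dose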
UPR CHOP act – apoptotic UPR (CHOP) activation; CHO-CHOP luciferase reporter, luminescence; percent of tunicamycin response over DMSO baseline; activation, % at 10 µM; 330,000 compounds, 0.34% hits; AID 449763;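 active = at 10 µM dose, activation of 40% or more, normalized to positive control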;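 also: 100% = tunicamycin at 10 µg/mL and 0% = DMSO alone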
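assay system = CHO CHOP reporter cells | amount = 500 CHO-CHOP cells per well | buffer or medium = F12 with 10% FBS | incubation = 16-18 h cell attachment, then 6 h compound exposure, 37 °C | detection = luminescence read with Steady-Glo | read-out = percent activation relative to tunicamycin control | controls = tunicamycin high control, DMSO low control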
CSC inhib – blocks cancer stem cells | inhibition, % at 7.5 µM | 300,000 compounds, 1.1% hits | cancer stem cell-like cells viability, luminescence | AID 2717; in the data active = inhibition above about 75%; tested in HMLE shEcad cells
Mdm2 MdmX PPI – human Mdm2/MdmX binding inhibition | O15151+Q00987 | 330,000 compounds, 3% hits | inhibition, % at 8 µM | AID 485346 | SaOS-2 split-luciferase Mdm2/MdmX complementation, luminescence;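 active = inhibition of at least 50% at 8 µM in the primary screen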
Target sequence (O15151 whole entry, looked up): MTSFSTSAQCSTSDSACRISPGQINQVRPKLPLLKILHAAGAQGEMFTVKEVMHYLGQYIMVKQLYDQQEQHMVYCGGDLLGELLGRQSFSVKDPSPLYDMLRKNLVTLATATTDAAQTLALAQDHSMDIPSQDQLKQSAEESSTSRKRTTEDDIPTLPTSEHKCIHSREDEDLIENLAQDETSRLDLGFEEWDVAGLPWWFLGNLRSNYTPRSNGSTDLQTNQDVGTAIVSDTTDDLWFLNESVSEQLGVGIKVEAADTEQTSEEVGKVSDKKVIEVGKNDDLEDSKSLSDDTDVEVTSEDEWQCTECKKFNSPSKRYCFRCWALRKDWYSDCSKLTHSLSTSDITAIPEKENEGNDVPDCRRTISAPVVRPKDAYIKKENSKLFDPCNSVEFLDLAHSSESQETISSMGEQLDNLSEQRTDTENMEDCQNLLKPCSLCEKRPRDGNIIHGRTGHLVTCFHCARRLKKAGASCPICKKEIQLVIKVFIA
Target sequence (Q00987 whole entry, looked up): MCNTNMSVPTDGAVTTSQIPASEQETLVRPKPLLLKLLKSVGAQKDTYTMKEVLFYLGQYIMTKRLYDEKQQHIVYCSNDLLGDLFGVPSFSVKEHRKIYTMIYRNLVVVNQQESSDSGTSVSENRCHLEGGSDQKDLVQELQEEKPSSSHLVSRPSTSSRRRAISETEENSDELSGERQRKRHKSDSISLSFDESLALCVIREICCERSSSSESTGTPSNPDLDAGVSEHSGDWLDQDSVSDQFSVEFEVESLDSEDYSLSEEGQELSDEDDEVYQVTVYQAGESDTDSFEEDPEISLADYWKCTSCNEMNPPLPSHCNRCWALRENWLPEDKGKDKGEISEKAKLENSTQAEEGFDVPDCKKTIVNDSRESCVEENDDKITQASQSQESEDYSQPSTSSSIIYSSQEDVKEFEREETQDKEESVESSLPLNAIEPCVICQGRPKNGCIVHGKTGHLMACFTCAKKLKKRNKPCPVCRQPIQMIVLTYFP
Beta cell apopt – beta cell apoptosis inhibition. protection from apoptosis, % (test concentration not listed). AID 435005. 300,000 compounds, 0.8% hits. INS-1E cytokine-induced death, ATP luminescence, 48 h; percent of positive-control rescue, neutral wells zero;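 active = Every replicate reaches about 75%, or at least half do and their mean reaches it too, limit read from the data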;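 also: 0% = cytokine-treated negative control wells and 100% = positive control rescue; higher means more ATP so stronger rescue from cytokine killing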
* marks the source's active call; other numbers are inactive results; · = no result given. Hits are enriched below; roughly 4.8% of the tested compounds scored in any of these assays.

SMILES	UPR XBP1 act	SKKanGAS inh	UPR CHOP act	CSC inhib	Mdm2 MdmX PPI	Beta cell apopt
COc1ccccc1NC(=O)Nc1ccc(-n2ccc(C(F)(F)F)n2)cc1	1	3	5	83*	-17	13
O=C(CSc1nc2nc(-c3cccs3)cc(C(F)(F)F)c2c(=O)[nH]1)C(F)(F)F	25	26	0	-9	38	2
Cc1ccc(/C=C/C(=O)NCCc2ccccc2)o1	-2	-7	5	75*	-41	-9
COc1ccc(NC(=O)Cc2c(C)n(C(=O)c3ccc(Cl)cc3)c3ccc(OC)cc23)cc1	2	2	1	13	-31	-3
CCN1C(=O)c2cccc3c(NS(=O)(=O)c4ccc(NC(C)=O)cc4)ccc1c23	0	2	-3	-14	44	-3
CCSc1nnc(NC(=O)c2nc(-c3ccccc3)n(-c3ccccc3)n2)s1	1	63*	1	·	-12	5
O=C(CCNC(=O)N1CC(=O)Nc2ccccc21)Nc1cccc(Cl)c1	1	-1	-2	-3	-12	-10
COc1ccc(NC2=Nc3ccccc3N3C2=Nc2c(c(C)nn2-c2ccc(C)cc2)C3c2cccnc2)cc1 (stereo not given)	2	·	3	8	7	9
CCCCCCCCC/C(=N\O)c1ccccn1	2	97*	5	2	-13	41
COc1ccc2c(c1)CCc1c(C(=O)N3CC4(C)CC3CC(C)(C)C4)noc1-2 (stereo not given)	1	17	-1	95*	21	-2
Cc1ccc(CN2C(=O)c3ccccc3NC2c2cc(Br)ccc2O)cc1 (stereo not given)	-4	104*	-1	110*	11	3
Cc1ccc(NC(=O)COC(=O)C2CC3CCCC(C2)C3=O)c([N+](=O)[O-])c1 (stereo not given)	-2	·	1	-12	13	-2
Clc1ccc(-c2ccc(CNCc3ccccn3)o2)cc1	1	57*	4	-8	-12	8
COc1ccc(OC)c(/C=N/NC(=O)c2[nH]nc3c2CCc2ccccc2-3)c1	-3	-17	3	-4	-18	0
CCOC(=O)N1CCN(S(=O)(=O)c2ccc(C(=O)Nc3nnc(C4CC4)o3)cc2)CC1	-1	3	0	6	9	-4
O=C(N/N=C/c1cn(-c2ccccc2)nc1-c1ccc(F)cc1)c1ccc(Br)o1	-3	26	4	31	34	110*
O=C(Nc1ccccc1Cl)C1CCN(S(=O)(=O)c2cccc3nonc23)CC1	-1	-5	1	0	15	2
CSc1nc2nccc(-c3ccc(-c4ccccc4)cc3)n2n1	0	72*	-2	-5	25	3
O=C(Cc1c(Cl)cccc1Cl)NCCc1ccc(Cl)cc1	-3	-2	2	-19	16	-6
CN(C1=C(NC(=O)c2ccc(Cl)cc2)C(=O)c2ccccc2C1=O)c1ccccc1	1	2	3	64	33	93*
O=C(NNC(=O)c1ccccc1O)c1cc2ccccc2o1	3	19	2	-10	-30	-9
COc1cccc(C2Nc3ccccc3C(=O)N2c2ccc(F)cc2)c1O (stereo not given)	-4	-1	8	-4	-14	-7
CN1/C(=C\C(=S)NC(=O)c2ccc([N+](=O)[O-])cc2)C(C)(C)c2ccccc21	-1	4	1	-6	-3	103*
CCOC(=O)c1[nH]c2ccc(F)cc2c1NC(=O)c1ccccc1C(=O)O	-3	84*	1	-14	6	4
O=C(CN(c1ccc(Cl)cc1)S(=O)(=O)c1ccc(Cl)c([N+](=O)[O-])c1)NCCc1ccccc1	2	6	28	58	30	11
SMILES	UPR XBP1 act	SKKanGAS inh	UPR CHOP act	CSC inhib	Mdm2 MdmX PPI	Beta cell apopt
O=C1N[C@@H](Cc2c[nH]c3ccccc23)COC(=O)[C@H](Cc2ccc(F)cc2)C/C=C\C[C@H]1CC(=O)N(CCO)Cc1ccccc1	-3	·	1	33	32	-9
CCOC(=O)c1nc(Nc2cc(Cl)ccc2OC)c2ccccc2n1	1	3	0	-8	30	-2
Fc1ccc(CSc2ncnc3sc4c(c23)CCCC4)cc1	1	77*	1	29	36	1
COc1ccc(C(=O)Nc2cccc(-c3ccc(N4CCOCC4)nn3)c2)cc1	0	52*	5	·	-47	13
CCCCn1c(N)c(N(CCOC)C(=O)c2ccc(N3CCCC3)c([N+](=O)[O-])c2)c(=O)[nH]c1=O	-1	3	2	-7	4	·
Cc1c(CCC(=O)O)c(=O)oc2c(C)c(OCc3cc4c(cc3Cl)OCO4)ccc12	-2	67*	-1	3	-19	-5
O=C(CON=C1c2ccccc2-c2ccccc21)NC12CC3CC(CC(C3)C1)C2	4	34	0	179*	26	-9
O=C(Nc1ccccc1C(F)(F)F)c1ncn[nH]1	1	-3	0	-9	-1	-9
O=C(c1cc(COc2cccc3cnccc23)on1)N1CCCC(CCCO)C1 (stereo not given)	-5	-5	4	10	37	117*
Clc1ccc(-c2nc3cnccn3c2NC2CCCC2)cc1	0	2	0	18	14	7
CCOC(=O)c1cnn(-c2ccc(NS(=O)(=O)c3ccc(Cl)cc3)cc2)c1C(F)(F)F	0	55*	-1	17	24	9
O=C(Nc1cccnc1)c1ccc(C(=O)Nc2cccnc2)cc1	0	0	-2	·	38	-1
O=C(CCc1ccccc1)NC(c1cccs1)c1cc(Cl)c2cccnc2c1O (stereo not given)	·	67*	·	·	·	·
COc1ccc(N2CCN(C(=O)CC(C)S(=O)(=O)c3ccc4c(c3)NC(=O)CO4)CC2)cc1 (stereo not given)	-5	2	-3	-5	32	-3
Cc1ccc(S(=O)(=O)Nc2ccc(-c3nnc(SCc4ccccc4Cl)o3)cc2)cc1	-5	8	1	88*	24	1
O=C1c2ccccc2[C@@H]2C[C@@H](O)[C@H](Nc3cccc(C(F)(F)F)c3)CCN12	1	·	1	·	-6	·
Cc1ccc(C(=O)Nc2ncc(Cc3ccccc3)s2)o1	-1	23	-1	97*	-104	·
O=C(C1CCCN(Cc2ccccc2Cl)C1)N1CCCCC1 (stereo not given)	0	3	1	-14	13	-2
Cc1ccc(-c2nn(-c3ccc(F)cc3)cc2C(=O)NCCCN2CCCC2=O)cc1	0	·	2	·	13	·
C[C@H](CO)N1C[C@H](C)[C@@H](CN(C)C(=O)Nc2ccc(C(F)(F)F)cc2)Oc2c(NC(=O)CCC(F)(F)F)cccc2C1=O	-2	·	3	1	27	6
Cc1cn(-c2cc(C(=O)Nc3ccc(C)c(NC(=O)C(=O)c4c[nH]c5ccccc45)c3)cc(C(F)(F)F)c2)cn1	2	68*	1	131*	46	16
